Active and inactive are the calls of the source.
Key:
Rattus norvegicus [1] = assay: Analgesic activity in naive Sprague-Dawley rat assessed as increase in tail flick latency at 0.3 mg/kg, ip up to 48 hrs by tail-flick assay; type: functional, organism-based
Procedure, shortened: (§1)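 Naïve male Sprague–Dawley rats were dosed ip (DMSO/Cremophor EL/saline) or by gavage (DMSO in 20% condensed milk). Radiant heat was aimed 3 cm from the tail tip and latency timed by photocell. Baseline was set to ~5–7 s with a 25 s cutoff. Testing ran 1 h pre-dose and up to 48 h after. Peak effect was taken minus vehicle; n = 6–8; blinded.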

[2] = Toxicity in naive Sprague-Dawley rat assessed as immobility at 0.01 mg/kg, ip by after 2 to 48 hrs by catalepsy ring test; type: organism-based; conditions: in vivo
Procedure, shortened: (§2)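 In the ring immobility test, forepaws were placed on a 12 cm horizontal ring with hindpaws just touching the bench. Time to move off was recorded, 100 s cutoff. Testing was pre-dose and 2, 6, 24 and 48 h after ip or oral gavage dosing. Values are peak effect minus vehicle; n = 6–8; blinded.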

Rattus norvegicus [3] = assay: Analgesic activity in naive Sprague-Dawley rat assessed as tail flick latency at 0.1 to 10 mg/kg administered through oral gavage up to 48 hrs by tail-flick assay; type: functional, organism-based; procedure, shortened: as §1
[4] = Toxicity in naive Sprague-Dawley rat assessed as motor incoordination at 0.01 mg/kg, ip after 2 to 48 hrs by rotarod test; type: organism-based; conditions: in vivo
Procedure, shortened: (§3)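 Rats were trained 72 h earlier (3 sessions, 24 h apart) to stay ≥180 s on an accelerating rotarod (4–40 rev over 5 min). Time on rod was recorded to a 3 min cutoff, 1 h pre-dose and 2, 6, 24 and 48 h after ip or oral gavage dosing. Values are peak effect minus vehicle; n = 6–8; blinded.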

Rattus norvegicus [5] = assay: Analgesic activity in naive Sprague-Dawley rat assessed as tail flick latency at 0.01 mg/kg, ip up to 48 hrs by tail-flick assay; type: functional, organism-based; procedure, shortened: as §1
[6] = Toxicity in naive Sprague-Dawley rat assessed as hypothermia at 0.01 mg/kg, ip after 2 to 48 hrs by core temperature test; type: organism-based; conditions: in vivo
Procedure, shortened: (§4)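 Naïve rats were acclimated to a restrainer (two 5-min sessions 20 min apart). Core temperature was taken before and 2, 6, 24 and 48 h after ip (DMSO/Cremophor EL/saline) or oral gavage (DMSO in 20% condensed milk) dosing. Dose-response points are mean peak effect minus vehicle; n = 6–8 rats; blinded.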

[7] = Metabolic stability in Sprague-Dawley rat liver S9 fraction assessed as compound remaining at 10 uM measured at 1 hr by LC/MS analysis; type: ADME, subcellular; conditions: s9, 1 h
Procedure, shortened: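 Compound (10 μM final, from 1 mM ethanol stock) was incubated at 37 °C in male Sprague–Dawley rat liver S9 (1 mg protein/mL). The mix held an NADPH-regenerating system (1 mM NADP, 5 mM glucose 6-phosphate, 1 U/mL G6PDH) in 50 mM KPO4 pH 7.4 with 3 mM MgCl2, preincubated 5 min. Samples at 0–120 min were methanol-extracted and analysed by LC/MS.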

[8] = Metabolic stability in Sprague-Dawley rat plasma assessed as compound remaining at 10 uM measured at 1 hr by LC/MS analysis; type: ADME, cell-free
Procedure, shortened: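 Compound (10 μM final, from 1 mM ethanol stock) was incubated in male Sprague–Dawley rat plasma at 37 °C. Aliquots taken at 0, 30 and 60 min were extracted with 3 volumes methanol and centrifuged. Supernatants were analysed by LC/MS.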

Rattus norvegicus [9] = assay: Antiallodynic activity in SNE-induced mechanical allodynia naive Sprague-Dawley rat model assessed as […] in hindpaw ipsilateral withdrawal threshold at 3 mg/kg, po preincubated for 3 hrs followed by SNE addition; type: functional, organism-based
Procedure, shortened: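 SNE rats were dosed by oral gavage (drug in DMSO diluted in 20% sweetened condensed milk, 16 mL/kg). Ipsilateral/contralateral hindpaw withdrawal thresholds were measured by digital von Frey, 4 readings per paw averaged, before and at intervals after dosing. n = 8 rats; blinded; one-way RM ANOVA against predrug values.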

Rattus norvegicus [10] = assay: Antiallodynic activity in SNE-induced mechanical allodynia naive Sprague-Dawley rat model assessed as reversible […] in hindpaw ipsilateral withdrawal threshold at 0.3 mg/kg, ip preincubated for 3 hrs followed by SNE addition; type: functional, organism-based
Procedure, shortened: (§5)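 Male Sprague–Dawley rats received unilateral sciatic nerve entrapment. Testing began 8 days post-surgery at 3-day intervals, dosed ip in DMSO/Cremophor EL/saline. Hindpaw withdrawal threshold (g) was read with a digital von Frey meter, 4 readings per paw at 30 s spacing, averaged. Reads were taken 1 h before and 3, 6, 24 and 48 h after dosing; n = 8; blinded; one-way RM ANOVA.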

Cannabinoid receptor 1 [11] = molecular target: T1, Cannabinoid receptor 1 (Homo sapiens, UniProt P21554); assay: Agonist activity at human CB1R expressed in CHO cells by Ca2+ flux assay; type: functional, cell-based
T1 sequence (P21554 whole entry): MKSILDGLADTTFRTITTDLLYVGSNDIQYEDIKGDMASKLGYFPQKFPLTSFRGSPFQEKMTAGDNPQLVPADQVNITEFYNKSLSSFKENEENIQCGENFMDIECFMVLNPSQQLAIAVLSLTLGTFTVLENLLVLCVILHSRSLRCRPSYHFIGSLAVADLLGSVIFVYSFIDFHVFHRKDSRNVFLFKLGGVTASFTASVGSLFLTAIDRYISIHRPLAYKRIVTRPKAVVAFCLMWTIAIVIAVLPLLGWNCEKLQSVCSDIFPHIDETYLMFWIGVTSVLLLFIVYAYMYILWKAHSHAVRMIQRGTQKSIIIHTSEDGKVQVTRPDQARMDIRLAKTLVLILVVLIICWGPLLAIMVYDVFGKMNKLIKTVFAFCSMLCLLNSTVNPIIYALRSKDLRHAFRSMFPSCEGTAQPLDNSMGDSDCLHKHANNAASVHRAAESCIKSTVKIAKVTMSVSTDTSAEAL
Procedure, shortened: (§6)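 CHO cells stably co-expressing human CB1 or CB2 with Gαq16 were seeded at 40000/well and grown 24 h at 37 °C. They were loaded 1 h at 37 °C with Fluo-4 AM (2 μM final) in HBSS/20 mM HEPES/1% BSA/probenecid. Agonist was added after ~17 s baseline, and fluorescence (ex 488/em 525) was read each 1 s for 60 s. Runs were done 3–6 times; mean ± SEM.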

[12] = Toxicity in naive Sprague-Dawley rat assessed as hypothermia at 10 mg/kg administered through oral gavage after 2 to 48 hrs by core temperature test; type: organism-based; conditions: in vivo; procedure, shortened: as §4
[13] = Toxicity in naive Sprague-Dawley rat assessed as hypothermia at 0.3 mg/kg, ip after 2 to 48 hrs by core temperature test; type: organism-based; conditions: in vivo; procedure, shortened: as §4
Rattus norvegicus [14] = assay: Increase in SNE-induced hindpaw contralateral withdrawal threshold in naive Sprague-Dawley rat at 0.3 mg/kg, ip incubated for 3 hrs followed by SNE addition; type: organism-based; conditions: in vivo; procedure, shortened: as §5
[15] = Cmax in naive naive Sprague-Dawley rat at 0.3 mg/kg, ip by LC/MS/MS analysis; type: ADME, organism-based; design: dose 0.3 mg/kg, route intraperitoneal; conditions: in vivo
Procedure, shortened: (§7)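 Male Sprague–Dawley rats given a single ip injection (drug in 50/50 DMSO:Cremophor EL, diluted in sterile saline, 1.5 mL/kg). Tail-vein blood (~110 μL) drawn at intervals after brief restraint, centrifuged, plasma stored −20 °C. Quantified by LC-MS/MS against standard curves prepared in samples from untreated animals; n = 3 rats.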

Rattus norvegicus [16] = assay: (§8) Antiallodynic activity in SNE-induced mechanical allodynia naive Sprague-Dawley rat model assessed as decrease in hindpaw ipsilateral withdrawal threshold at 0.6 mg/kg, ip preincubated for 3 hrs followed by SNE addition in presence of SR141716; type: functional, organism-based
Procedure, shortened: (§9)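 SNE rats were given the test agonist ip alone, or 30 min after pretreatment with a selective CB1R or CB2R antagonist, with sessions at 3-day intervals. Ipsilateral hindpaw withdrawal threshold was measured by digital von Frey (4 readings per paw averaged). Tests were blinded.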

Rattus norvegicus [17] = assay: Antiallodynic activity in SNE-induced mechanical allodynia naive Sprague-Dawley rat model assessed as decrease in hindpaw ipsilateral withdrawal threshold at 0.6 mg/kg, ip preincubated for 3 hrs followed by SNE addition in presence of rimonabant; type: functional, organism-based; procedure, shortened: as §9
[18] = Half life in naive Sprague-Dawley rat at 0.3 mg/kg, ip by LC/MS/MS analysis; type: ADME, organism-based; conditions: in vivo; procedure, shortened: as §7
[19] = Toxicity in naive Sprague-Dawley rat assessed as motor incoordination at 10 mg/kg administered through oral gavage after 2 to 48 hrs by rotarod test; type: organism-based; conditions: in vivo; procedure, shortened: as §3
Rattus norvegicus [20] = assay: Antiallodynic activity in SNE-induced mechanical allodynia naive Sprague-Dawley rat model assessed as decrease in hindpaw ipsilateral withdrawal threshold at 0.6 mg/kg, ip preincubated for 3 hrs followed by SNE addition in presence of SR144528; type: functional, organism-based; procedure, shortened: as §9
[21] = Ratio of drug level in cerebrospinal fluid to plasma in naive Sprague-Dawley rat at 0.3 mg/kg, ip after 75 mins; type: ADME, organism-based, CSF/Plasma
Procedure, shortened: (§10)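 Samples taken from 3 rats ~75 min after ip dosing. CSF (100–150 μL) was taken from the cisterna magna under isoflurane. Brain was removed after pentobarbital anesthesia and cold-saline intracardiac perfusion. Plasma came from tail-vein blood. Drug was measured by LC-MS/MS against standard curves made in untreated-animal matrix, and the ratio was taken to plasma.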

[22] = Toxicity in naive Sprague-Dawley rat assessed as motor incoordination at 0.3 mg/kg, ip after 2 to 48 hrs by rotarod test; type: organism-based; conditions: in vivo; procedure, shortened: as §3
[23] = Toxicity in naive Sprague-Dawley rat assessed as immobility at 0.3 mg/kg, ip after 2 to 48 hrs by catalepsy ring test; type: organism-based; conditions: in vivo; procedure, shortened: as §2
[24] = Ratio of drug level in brain to plasma in naive Sprague-Dawley rat at 0.3 mg/kg, ip after 75 mins; type: ADME, organism-based; conditions: read-out: BPR; procedure, shortened: as §10
[25] = AUC in naive Sprague-Dawley rat at 0.3 mg/kg, ip by LC/MS/MS analysis; type: ADME, organism-based; conditions: in vivo; procedure, shortened: as §7
[26] = Toxicity in naive Sprague-Dawley rat assessed as immobility at 10 mg/kg administered through oral gavage after 2 to 48 hrs by catalepsy ring test; type: organism-based; conditions: in vivo; procedure, shortened: as §2
Cannabinoid receptor 2 = Cannabinoid receptor 2 (Homo sapiens, UniProt P34972); assay: Agonist activity at human CB2R expressed in CHO cells by Ca2+ flux assay; type: functional, cell-based; procedure, shortened: as §6
Cannabinoid receptor 2, sequence (P34972 whole entry): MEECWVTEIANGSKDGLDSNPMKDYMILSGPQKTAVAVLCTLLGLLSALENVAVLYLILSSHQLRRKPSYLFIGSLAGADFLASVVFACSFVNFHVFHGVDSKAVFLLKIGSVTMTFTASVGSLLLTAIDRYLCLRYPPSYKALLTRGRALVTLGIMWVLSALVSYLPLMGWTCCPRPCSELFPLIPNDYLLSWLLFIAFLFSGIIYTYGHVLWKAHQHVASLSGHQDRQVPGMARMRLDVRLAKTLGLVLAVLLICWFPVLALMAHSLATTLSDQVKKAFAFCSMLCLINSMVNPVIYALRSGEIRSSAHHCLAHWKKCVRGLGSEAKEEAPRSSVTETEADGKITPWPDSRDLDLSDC

Rattus norvegicus [27] = assay: as §8, with “tert-Butyl-4-[5-(4-Chlorophenyl)-1-(2,4-dichlorophenyl)-4- methyl-1H-pyrazole-3-amido]piperidine-1-carboxylate” for “SR141716”; type: functional, organism-based; procedure, shortened: as §9
Cannabinoid receptor 1 [28] = molecular target: T1, Cannabinoid receptor 1; assay: Displacement of [3H]-CP55940 from human CB1 receptor
Procedure, shortened: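 Radioligand displacement used [3H]-CP55940 as tracer in heterologous competition binding. Unlabeled reference ligands defined nonspecific binding. Ki was calculated by Cheng–Prusoff.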

CCCCCCC(C)(C)c1cc(O)c2c(c1)OC(C)(C)[C@@H]1CC=C(CO)C[C@@H]21
Activity (Rattus norvegicus [1]): Active
Activity [2]: Toxic
Activity (Rattus norvegicus [3]): Active
Activity [4]: Toxic
Activity (Rattus norvegicus [5]): Active
Activity [6]: Toxic

CCCCCn1cc(C(=O)c2cccc3ccccc23)c2cc(F)ccc21
Stability [7]: 13%
Stability [8]: 99%

CCCc1ccc(/C=C2\C=C(CCN3CCOCC3)c3ccccc32)c2ccccc12
Activity (Rattus norvegicus [9]): Active
Activity (Rattus norvegicus [1]): Active
Activity (Rattus norvegicus [10]): Active
EC50 (Cannabinoid receptor 1 [11]): 182 nM
Emax (Cannabinoid receptor 1 [11]): 108%
Activity [12]: Non-Toxic
Activity [13]: Non-Toxic
Activity (Rattus norvegicus [14]): Toxic
Activity (Rattus norvegicus [3]): Active
Cmax [15]: 11.9 ng/mL
Activity (Rattus norvegicus [16]): inactive
Stability [7]: 37%
Activity (Rattus norvegicus [17]): inactive
half-life [18]: 7.2 h
Activity [19]: Non-Toxic
Activity (Rattus norvegicus [20]): Active
Kp at 1.25 h [21]: 0.001
Activity [22]: Non-Toxic
Activity [23]: Non-Toxic
Kp at 1.25 h [24]: 0.182
Stability [8]: 92%
AUC [25]: 112 ng·h/mL
Activity [26]: Non-Toxic
EC50 (Cannabinoid receptor 2): 94 nM
Emax (Cannabinoid receptor 2): 69%
Activity (Rattus norvegicus [27]): inactive

CCCCCn1cc(C(=O)c2cccc3ccccc23)c2c(F)cccc21
Stability [7]: 5%
Stability [8]: 69%

COc1ccc(C(=O)c2c(C)n(CC[N+]3(C)CCOCC3)c3ccccc23)cc1
Ki (Cannabinoid receptor 1 [28]): > 10000 nM

— ChEMBL document CHEMBL4431329, “Peripherally Selective Cannabinoid 1 Receptor (CB1R) Agonists for the Treatment of Neuropathic Pain” (J Med Chem, 2016)
